Measured values as given in ChEMBL document CHEMBL1909531, “Mitochondrial respiration inhibitors suppress protein translation and hypoxic signaling via the hyperphosphorylation and inactivation of translation initiation factor eIF2α and elongation factor eEF2” (J Nat Prod, 2011).
Activity calls are given as the source filed them. The calls are words filed in the database; no cut-off is given here.

Columns and labels:
[1] = biological target: T1, Hypoxia inducible factors; HIF-1-alpha, HIF-2-alpha (Homo sapiens, UniProt Q16665+Q99814); assay: Inhibition of hypoxia-induced HIF1 activation in human T47D cells after 16 hrs by HRE3-TK-luciferase reporter gene assay; format: cell-based
Summary of the method: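 T47D cells carrying the pHRE3-TK-Luc reporter, grown in DMEM/F12 with 10% FBS; HIF-1 induced by hypoxia (1% O2). Activity reported as % inhibition of the induced control, calculated as [1 − (treated/control)] × 100.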

[2] = biological target: T1, Hypoxia inducible factors; HIF-1-alpha, HIF-2-alpha; assay: Inhibition of 1, 10-phenanthroline-induced HIF1 activation in human T47D cells after 16 hrs by HRE3-TK-luciferase reporter gene assay; format: cell-based
[3] = biological target: T1, Hypoxia inducible factors; HIF-1-alpha, HIF-2-alpha; assay: Inhibition of HIF1-mediated induction of Glut-1 mRNA expression in hypoxia-stimulated human T47D cells at 0.3 to 3 uM after 16 hrs by RT-PCR analysis; format: cell-based
[4] = biological target: T1, Hypoxia inducible factors; HIF-1-alpha, HIF-2-alpha; assay: Inhibition of HIF1-mediated induction of cellular VEGF protein in hypoxia-stimulated human T47D cells at 0.3 uM after 16 hrs by ELISA; format: cell-based
[5] = biological target: T1, Hypoxia inducible factors; HIF-1-alpha, HIF-2-alpha; assay: Inhibition of HIF1-mediated induction of secreted VEGF protein in hypoxia-stimulated human T47D cells at 0.3 uM after 16 hrs by ELISA; format: cell-based
[6] = biological target: T1, Hypoxia inducible factors; HIF-1-alpha, HIF-2-alpha; assay: Inhibition of HIF1-mediated induction of cellular VEGF protein in hypoxia-stimulated human T47D cells at 3 uM after 16 hrs by ELISA; format: cell-based
[7] = biological target: T1, Hypoxia inducible factors; HIF-1-alpha, HIF-2-alpha; assay: Inhibition of HIF1-mediated induction of secreted VEGF protein in hypoxia-stimulated human T47D cells at 3 uM after 16 hrs by ELISA; format: cell-based
[8] = biological target: T1, Hypoxia inducible factors; HIF-1-alpha, HIF-2-alpha; assay: Inhibition of HIF1-mediated induction of VEGF mRNA expression in human T47D cells at 3 uM after 16 hrs by RT-PCR analysis under normoxic condition; format: cell-based
T47D [9] = assay: Inhibition of 1, 10-phenanthroline-induced HIF1alpha protein accumulation in human T47D cells at 3 uM after 4 hrs by Western blot analysis; format: functional, cell-based
T47D [10] = assay: Inhibition of HIF1beta protein accumulation under hypoxic condition in human T47D cells at 3 uM after 4 hrs by Western blot analysis; format: functional, cell-based
T47D [11] = assay: Inhibition of 1, 10-phenanthroline-induced HIF1beta protein accumulation in human T47D cells at 3 uM after 4 hrs by Western blot analysis; format: functional, cell-based
T47D [12] = assay: Inhibition of cellular respiration in human T47D cell at 0.03 to 1 uM by oxygen consumption assay; format: functional, cell-based
Summary of the method: (§1)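 Oxygen consumption of intact T47D cells measured with a Clark-type electrode, in serum-free DMEM/F12 at 30 °C.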

T47D [13] = assay: Inhibition of cellular respiration in human T47D cells at 1 uM by oxygen consumption assay; format: functional; summary of the method: as §1
T47D [14] = assay: Inhibition of cellular respiration in human T47D cells at 0.3 uM by oxygen consumption assay in presence of complex 1 substrate malate and pyruvate; format: functional, cell-based
Summary of the method: (§2)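 Permeabilized T47D cells, oxygen consumption measured by Clark-type electrode. Complex I respiration started with malate plus pyruvate; succinate added as complex II substrate.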

T47D [15] = assay: Inhibition of cellular respiration in human T47D cells at 0.3 uM in presence of complex 2 substrate succinate; format: functional, cell-based; summary of the method: as §2
T47D [16] = assay: Antiproliferative activity against human T47D cells assessed as cell viability by SRB assay; format: functional, cell-based
Summary of the method: (§3)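 Cells grown in DMEM/F12 with 10% FBS, penicillin and streptomycin; 96-well viability assay, 2-day or 6-day exposure, with medium (5% FBS) and compound renewed after 3 days in the 6-day study. Read by optical density; % inhibition = [1 − (ODtreated/ODcontrol)] × 100 versus medium control.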

MDA-MB-231 [17] = assay: Antiproliferative activity against human MDA-MB-231 cells assessed as cell viability by SRB assay; format: functional, cell-based; summary of the method: as §3
PC-3 = assay: Antiproliferative activity against human PC3 cells assessed as cell viability by SRB assay; format: functional, cell-based; summary of the method: as §3
MDA-MB-231 [18] = assay: Reduction in ATP level in human MDA-MB-231 cells at 0.1 to 1 uM after 48 hrs by HPLC-UV analysis; format: functional, cell-based
Summary of the method: (§4)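 Cells seeded at 5 × 10^5 per well in DMEM/F12 with 10% FBS; after 24 h, half the medium was replaced with serum-free medium containing compound. Cells washed with cold DPBS, extracted with cold 0.4 M perchloric acid, neutralized with K2CO3. Nucleotides quantified by C18 HPLC-UV, 50 mM potassium phosphate pH 6.0/MeOH mobile phase, 0.7 mL/min.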

MDA-MB-231 [19] = assay: Reduction in ATP level in human MDA-MB-231 cells after 72 hrs by HPLC-UV analysis; format: functional, cell-based
Summary of the method: (§5)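 5 × 10^5 cells per well seeded in DMEM/F12 with 10% FBS. After 24 h, half the medium replaced with serum-free DMEM/F12 containing compound. After exposure, cells washed in cold DPBS and extracted with cold 0.4 M perchloric acid, then neutralized with K2CO3. ATP quantified by reversed-phase C18 HPLC-UV using 50 mM potassium phosphate pH 6.0/MeOH at 0.7 mL/min.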

T47D [20] = assay: Reduction in ATP level in human T47D cells after 72 hrs by HPLC-UV analysis; format: functional, cell-based; summary of the method: as §5
T47D [21] = assay: Reduction in ATP level in human T47D cells after 48 hrs by HPLC-UV analysis; format: functional, cell-based; summary of the method: as §5
T47D [22] = assay: Reduction in ATP level in human T47D cells by HPLC-UV analysis at 1 uM after 72 hrs; format: functional, cell-based; summary of the method: as §4
[23] = biological target: Serine/threonine-protein kinase mTOR (Homo sapiens) (UniProt P42345); assay: Inhibition of mTOR in human T47D cells assessed as eIF2alpha hyperphosphorylation on Ser 51 at 1 to 10 uM after 30 mins by Western blotting; format: cell-based
Summary of the method: (§6)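 Cells seeded at 0.8 × 10^6 per well, exposed 30 min at 37 °C, 5% CO2, in DMEM/F12 with 5% FBS. Lysed in modified RIPA (pH 7.6) with protease and phosphatase inhibitors; 40 µg protein run on 4–20% gels, nitrocellulose transfer. Phospho-specific and total eIF2α/eEF2 primaries at 1:1,000, HRP anti-rabbit at 1:2000, chemiluminescence on film.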

[24] = biological target: Serine/threonine-protein kinase mTOR (Homo sapiens) (UniProt P42345); assay: Inhibition of mTOR in human T47D cells assessed as eEF2 hyperphosphorylation on Ser 56 at 1 to 10 uM after 30 mins by Western blotting; format: cell-based; summary of the method: as §6
[25] = biological target: Serine/threonine-protein kinase mTOR (Homo sapiens) (UniProt P42345); assay: Inhibition of mTOR-mediated 4E-BP1 phosphorylation on Thr 37/46 in human MDA-MB-231 cells at 1 to 10 uM after 30 mins by Western blotting; format: cell-based
[26] = biological target: Serine/threonine-protein kinase mTOR (Homo sapiens) (UniProt P42345); assay: Inhibition of mTOR-mediated rpS6 phosphorylation on Ser 235/236 in human MDA-MB-231 cells at 1 to 10 uM after 30 mins by Western blotting; format: cell-based
[27] = biological target: Serine/threonine-protein kinase mTOR (Homo sapiens) (UniProt P42345); assay: Inhibition of mTOR-mediated eIF4E phosphorylation on Ser 209 in human MDA-MB-231 cells at 1 to 10 uM after 30 mins by Western blotting; format: cell-based
[28] = biological target: Serine/threonine-protein kinase mTOR (Homo sapiens) (UniProt P42345); assay: Inhibition of mTOR in human MDA-MB-231 cells assessed as eEF2 hyperphosphorylation on Ser 56 at 1 to 10 uM after 30 mins by Western blotting; format: cell-based; summary of the method: as §6
T47D [29] = assay: Inhibition of cellular respiration in human T47D cells at 0.3 uM by oxygen consumption assay in presence of complex 3 substrate antimycin A; format: functional, cell-based

IC50 [1]: 0.063 µM | IC50 [2]: > 10 µM | inhibition [3]: Active | inhibition [4]: Active | inhibition [5]: Active | inhibition [6]: Active | inhibition [7]: Active | inhibition [8]: inactive | inhibition [23]: Dose-dependent effect | Activity [24]: Dose-dependent effect | inhibition [25]: inactive | inhibition [26]: inactive | inhibition [27]: inactive | Activity [28]: Dose-dependent effect
Structure (SMILES): CC(C)CC(=O)O[C@@H]1CC[C@]2(C)[C@H]3CC[C@]45C[C@]4(CC[C@@H]5[C@@H]4C[C@H]([C@@H]5OC5(C)C)OC4O)[C@]3(C)[C@H](O)C[C@H]2C1(C)C (stereo not given in full) [SKIMMIAREPIN A]
inhibition (T47D [9]): inactive | inhibition (T47D [10]): inactive | inhibition (T47D [11]): inactive | inhibition (T47D [12]): Dose-dependent effect | inhibition at 1 µM (T47D [13]): 73% | inhibition (T47D [14]): Active | inhibition (T47D [15]): inactive | Activity (T47D [16]): Active | Activity (MDA-MB-231 [17]): inactive | Activity (PC-3): Active | Activity (MDA-MB-231 [18]): inactive | Activity (MDA-MB-231 [19]): Dose-dependent effect | Activity (T47D [20]): Dose-dependent effect | Activity (T47D [21]): Active | Activity (T47D [22]): Active | inhibition (T47D [29]): inactive
